Measured values from different studies.

Structure (SMILES)	cell line	assay	conditions	IC50 [µM]
COc1ccc(-c2nc(N3CCOCC3)c3sc(CN(C)c4ncc(C(=O)NO)cn4)cc3n2)cn1	MP46	cell growth or viability, ATP luminescence	72 h	0.00928
CC1(COc2ccc(CC3SC(=O)NC3=O)cc2)CCCCC1 (stereo not shown)	HepaRG	reactive oxygen species, inhibitor	16 h	11.1
O=C(CSc1nc2ccccc2s1)N/N=C/c1ccc(OCC(=O)Nc2cccc(Cl)c2)cc1	CAPAN-1	cell growth or viability, MTS	72 h	18.2
C[C@H]1C[C@H]2[C@@H]3CCC4=CC(=O)C=C[C@]4(C)[C@H]3C(=O)C[C@]2(C)[C@@]1(O)C(=O)CO	HepaRG	reactive oxygen species, inhibitor	16 h	5.27
CC(C)(C)c1cnc(CSc2cnc(NC(=O)C3CCN(C(=O)CCCCCCCN4Cc5cc6c(cc5C4)C(=O)N(C4CCC(=O)NC4=O)C6=O)CC3)s2)o1 (stereo not shown)	SJSA-1	cell growth or viability, MTT		0.174
Cc1cccc(C)c1NC(=O)CN1CCCC1=O	HepaRG	reactive oxygen species, inhibitor	16 h	5.93
O=C(NO)c1ccc(Cn2cnc3c(Nc4ccc(F)c(Cl)c4)ncnc32)cc1	THP-1	cell growth or viability, MTT	72 h	1.61
O=P1(C2CCCCC2)CCCCC1	SW-620	cell growth or viability, MTT	72 h	16.1
O=c1cc(OCc2cc(-c3ccc(Cl)cc3Cl)no2)c2ccccc2o1	CAPAN-1	cell growth or viability, MTS	72 h	80.1
COc1ccc(N(C)c2nc(C)nc3ccccc23)cc1OCCCC(=O)NO	MP46	cell growth or viability, ATP luminescence	72 h	0.0948
FC(F)(F)c1cc(OCc2cc(-c3ccccc3)no2)c2ccccc2n1	CAPAN-1	cell growth or viability, MTS	72 h	7.4
Nc1ccccc1NC(=O)c1ccc(Cn2cnc3c(Nc4ccc(Cl)cc4)ncnc32)cc1	THP-1	cell growth or viability, MTT	72 h	0.48
COc1cc([C@@H]2c3cc4c(cc3[C@@H](O[C@@H]3O[C@@H]5CO[C@@H](C)O[C@H]5[C@H](O)[C@H]3O)[C@H]3COC(=O)[C@H]23)OCO4)cc(OC)c1O	CAPAN-1	cell growth or viability, MTS	72 h	0.24
C/C=C1\NC(=O)[C@H]2CSSCC/C=C/[C@H](CC(=O)N[C@H](C(C)C)C(=O)N2)OC(=O)[C@H](C(C)C)NC1=O	MP46	cell growth or viability, ATP luminescence	72 h	0.00127
FC(F)(F)c1cc(OCc2cc(-c3ccc(Cl)cc3Cl)no2)c2ccccc2n1	CAPAN-1	cell growth or viability, MTS	72 h	> 100
CONC(=O)c1cccc2c1cc(C)n2-c1nc2c(c(NCc3ccccc3)n1)CCCN2	SW-620	cell growth or viability	72 h	2.3

Structure (SMILES)	cell line	assay	conditions	IC50 [µM]
Clc1ccc(-c2cc(CNc3cccc4cccnc34)on2)c(Cl)c1	CAPAN-1	cell growth or viability, MTS	72 h	14.9
O=P1(c2ccccc2)CCCCC1	SW-620	cell growth or viability, MTT	72 h	> 100
O=c1cc(OCc2cc(-c3ccc(C(F)(F)F)cc3)no2)c2ccccc2o1	CAPAN-1	cell growth or viability, MTS	72 h	> 100
O=[N+]([O-])c1ccc(Sc2cccc[n+]2[O-])c2nonc12	MP46	cell growth or viability, ATP luminescence	72 h	2.79
N/C(=N\O)c1ccc(-c2cc(CNc3cccc4cccnc34)on2)cc1	CAPAN-1	cell growth or viability, MTS	72 h	4.7
O=C(NO)c1ccc(Cn2cnc3c(Nc4ccc(Cl)cc4)ncnc32)cc1	THP-1	cell growth or viability, MTT	72 h	0.19
CC(C)C[C@H](NC(=O)[C@H](Cc1ccccc1)NC(=O)c1cnccn1)B(O)O	MP46	cell growth or viability, ATP luminescence	72 h	0.00352
N#Cc1ccc(-c2cc(COc3cc(C(F)(F)F)nc4ccccc34)on2)cc1	CAPAN-1	cell growth or viability, MTS	72 h	22.5
O=C(CSc1nc2ccccc2s1)N/N=C/c1ccc(OCC(=O)Nc2cccc(Br)c2)cc1	CAPAN-1	cell growth or viability, MTS	72 h	> 100
c1ccc(Oc2ccc(Nc3c4c(nc5ccccc35)CCC4)cc2)cc1	THP-1	cell growth or viability	72 h	18.3
Nc1ccccc1NC(=O)c1ccc(Cn2cnc3c(Nc4ccc(Br)cc4F)ncnc32)cc1	THP-1	cell growth or viability, MTT	72 h	0.41
Cc1noc2c1-c1ccc(-c3cnn(C)c3)cc1C(c1ccc(Cl)cc1)=N[C@H]2CC(N)=O	MP46	cell growth or viability, ATP luminescence	72 h	0.248
O=c1cc(OCc2cc(-c3ccccn3)no2)c2ccccc2o1	CAPAN-1	cell growth or viability, MTS	72 h	> 100
COc1cccc2c1C(=O)c1c(O)c3c(c(O)c1C2=O)C[C@@](O)(C(=O)CO)C[C@@H]3O[C@H]1C[C@H](N)[C@H](O)[C@H](C)O1	SW-620	cell growth or viability, MTT	72 h	0.3
CC(=O)N1c2ccc(-c3ccc(C(=O)O)cc3)cc2[C@H](Nc2ccc(Cl)cc2)C[C@@H]1C	MP46	cell growth or viability, ATP luminescence	72 h	0.104
